According to ChEMBL document CHEMBL4038302, “Fibroblast Activation Protein α Activated Tripeptide Bufadienolide Antitumor Prodrug with Reduced Cardiotoxicity” (J Med Chem, 2017):
pIC50: −log10 of the molar value. Activity calls are given as the source filed them. The calls are words filed in the database; no cut-off is given here.

Legend:
Mus musculus [1] = assay: Hepatotoxicity in BALB/C nude mouse xenografted with human MDA-MB-231 cells at 12 umol/kg, iv administered starting on day 5 measured after day 22 by hematoxylin-eosin staining-based assay; assay type: toxicity, organism-based; settings: in vivo
Method in brief: (§1)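 Tissues from dosed xenograft mice fixed for 24 h and paraffin-embedded. Sections of 5 μm, H&E stained; heart, liver, spleen, lung, kidney and femur examined by a pathologist blind to treatment.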

Mus musculus [2] = assay: Acute toxicity in Kunming mouse assessed as mortality at 12 umol/kg, iv after 8 hrs post dose; assay type: organism-based; settings: in vivo
Mus musculus [3] = assay: Cardiotoxicity in BALB/C nude mouse xenografted with human MDA-MB-231 cells assessed as change in left ventricular internal systole dimension at 12 umol/kg, iv administered starting on day 5 measured after day 22 by echocardiography; assay type: toxicity, organism-based; settings: in vivo
Method in brief: (§2)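 Same MDA-MB-231 xenograft mice, given daily iv doses in 5% HS15 from day 5. After 22 days of dosing, transthoracic echocardiography with a 21 MHz transducer under 1.5% isoflurane, supine. M-mode images taken from the parasternal short-axis view at the papillary muscle; IVSd, IVSs, LVIDd and LVIDs derived, n = 6.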

Mus musculus [4] = assay: Cardiotoxicity in BALB/C nude mouse xenografted with human MDA-MB-231 cells assessed as change in interventricular septal diastole dimension at 12 umol/kg, iv administered starting on day 5 measured after day 22 by echocardiography; assay type: toxicity, organism-based; settings: in vivo; method in brief: as §2
Mus musculus [5] = assay: Toxicity in BALB/C nude mouse xenografted with human MDA-MB-231 cells assessed as histopathologic change in femur at 12 umol/kg, iv administered starting on day 5 measured after day 22 by hematoxylin-eosin staining-based assay; assay type: organism-based; settings: in vivo; method in brief: as §1
[6] = Safety index, ratio of test compound LD50 to arenobufagin LD50 for Kunming mouse; assay type: ADME; settings: in vivo
Method in brief: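 LD50 from single-dose iv acute toxicity in Kunming mice (five dose levels per compound, n = 10 per group, 14-day observation), calculated by Bliss method; ratio taken against arenobufagin LD50.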

Mus musculus [7] = assay: Nephrotoxicity in BALB/C nude mouse xenografted with human MDA-MB-231 cells at 12 umol/kg, iv administered starting on day 5 measured after day 22 by hematoxylin-eosin staining-based assay; assay type: toxicity, organism-based; settings: in vivo; method in brief: as §1
Mus musculus [8] = assay: Toxicity in BALB/C nude mouse xenografted with human MDA-MB-231 cells assessed as histopathologic change in spleen at 12 umol/kg, iv administered starting on day 5 measured after day 22 by hematoxylin-eosin staining-based assay; assay type: organism-based; settings: in vivo; method in brief: as §1
[9] = Ratio of invivo prodrug activation in tumor of BALB/C nude mouse xenografted with human MDA-MB-231 cells assessed as FAP-alpha mediated (S)-((3S,5R,8R,9S,10S,11S,13R,14S,17R)-11,14-dihydroxy-10,13-dimethyl-12-oxo-17-(2-oxo-2H-pyran-5-yl)hexadecahydro-1H-cyclopenta[a]phenanthren-3-yl) 2-amino-3-(1H-indol-3-yl)propanoate formation in absence of talabostat to FAP-alpha mediated (S)-((3S,5R,8R,9S,10S,11S,13R,14S,17R)-11,14-dihydroxy-10,13-dimethyl-12-oxo-17-(2-oxo-2H-pyran-5-yl)hexadecahydro-1H-cyclopenta[a]phenanthren-3-yl) 2-amino-3-(1H-indol-3-yl)propanoate formation in presence of talabostat at 40 umol/L by LC-MS/MS analysis; design: species or system Neoplasm
MCF7 = assay: Antiproliferative activity against FAP-alpha deficient human MCF7 cells incubated for 48 hrs by MTT assay; assay type: functional, cell-based; settings: MCF7, 48 h
Method in brief: (§3)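 Cells grown in DMEM with 10% FBS and 1% penicillin-streptomycin at 37 °C, 5% CO2; 10% heat-inactivated FBS used during cytotoxicity testing to exclude serum FAP activity. Viability read by MTT; IC50 as mean ± SEM of at least three independent experiments. Transfected lines were made from MDA-MB-231 with human FAPα plasmid or empty pCMV6-Entry vector and checked by Western blot at 48 h.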

Mus musculus [10] = assay: Toxicity in BALB/C nude mouse xenografted with human MDA-MB-231 cells assessed as body weight change at 12 umol/kg, iv administered starting on day 5 measured after day 22; assay type: organism-based; settings: in vivo
MDA-MB-231 [11] = assay: Induction of apoptosis in human MDA-MB-231 cells xenografted in BALB/C nude mouse at 4 umol/kg, iv administered starting on day 5 measured after day 22 by tunnel assay relative to control; assay type: functional; settings: in the assay text read “12 umol/kg” for “4 umol/kg”
Method in brief: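 Paraffin tumour sections from dosed xenograft mice stained by in situ cell death detection (TUNEL), examined blind to treatment. Percentage of apoptotic cells quantified by image analysis. Mean ± SEM, n = 6, versus the 5% HS15 control.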

MDA-MB-231 [12] = assay: Antiproliferative activity against human MDA-MB-231 cells transfected with human FAP-alpha incubated for 48 hrs by MTT assay; assay type: functional, cell-based; settings: MDA-MB-231, 48 h; method in brief: as §3
Mus musculus [13] = assay: Cardiotoxicity in BALB/C nude mouse xenografted with human MDA-MB-231 cells assessed as change in LDH level at 12 umol/kg, iv administered starting on day 5 measured after day 22; assay type: toxicity, organism-based; settings: in vivo
Method in brief: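 Serum from xenograft mice given daily iv doses in 5% HS15: blood taken by cardiac puncture before sacrifice and spun at 3000 rpm for 20 min at 4 °C. D-LDH activity measured with a colorimetric kit. Mean ± SEM, n = 6; one-way ANOVA with Tukey's test against the 5% HS15 control.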

Mus musculus [14] = assay: Toxicity in BALB/C nude mouse xenografted with human MDA-MB-231 cells assessed as histopathologic change in lungh at 12 umol/kg, iv administered starting on day 5 measured after day 22 by hematoxylin-eosin staining-based assay; assay type: organism-based; settings: in vivo; method in brief: as §1
MDA-MB-435 = assay: Antiproliferative activity against wild type human MDA-MB-435 cells expressing FAP-alpha incubated for 48 hrs by MTT assay; assay type: functional, cell-based; settings: MDA-MB-435, 48 h; method in brief: as §3
MDA-MB-231 [15] = assay: Antitumor activity against human MDA-MB-231 cells xenografted in BALB/C nude mouse assessed as decrease in tumor weight at 4 umol/kg, iv administered starting on day 5 measured after day 22; assay type: functional, organism-based
Method in brief: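 Female BALB/C mice inoculated subcutaneously in the back with 1 × 10^7 MDA-MB-231 cells in Matrigel–PBS (1:1). From day 5, daily iv dosing in 5% Solutol-HS15 vehicle, with a vehicle control group. Tumours measured by caliper every 2 days (v = 0.5 × a × b²); tumour weight as mean ± SEM, n = 6, one-way ANOVA with Tukey's test.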

Mus musculus [16] = assay: Cardiotoxicity in BALB/C nude mouse xenografted with human MDA-MB-231 cells assessed as change in interventricular septal systole dimension at 12 umol/kg, iv administered starting on day 5 measured after day 22 by echocardiography; assay type: toxicity, organism-based; settings: in vivo; method in brief: as §2
MDA-MB-231 [17] = assay: Antiproliferative activity against FAP-alpha deficient human MDA-MB-231 cells incubated for 48 hrs by MTT assay; assay type: functional, cell-based; settings: MDA-MB-231, 48 h; method in brief: as §3

SMILES: C[C@]12CC[C@H](OC(=O)[C@H](Cc3c[nH]c4ccccc34)NC(=O)[C@@H]3CCCN3C(=O)CNC(=O)OCc3ccccc3)C[C@H]1CC[C@@H]1[C@@H]2[C@H](O)C(=O)[C@]2(C)[C@@H](c3ccc(=O)oc3)CC[C@]12O
- Activity (Mus musculus [1]): Non-Toxic
- Activity (Mus musculus [2]): Non-Toxic
- Activity (Mus musculus [3]): Non-Toxic
- Activity (Mus musculus [4]): Non-Toxic
- Activity (Mus musculus [5]): Non-Toxic
- selectivity ratio [6]: 6.5
- Activity (Mus musculus [7]): Non-Toxic
- Activity (Mus musculus [8]): Non-Toxic
- Ratio [9]: 20
- pIC50 (MCF7): 7.94
- Activity (Mus musculus [10]): Non-Toxic
- fold change (FC) (MDA-MB-231 [11]): 5
- pIC50 (MDA-MB-231 [12]): 7.93
- Activity (Mus musculus [13]): Non-Toxic
- Activity (Mus musculus [14]): Non-Toxic
- pIC50 (MDA-MB-435): 7.97
- Activity (MDA-MB-231 [15]): Active
- Activity (Mus musculus [16]): Non-Toxic
- pIC50 (MDA-MB-231 [17]): 7.57
